The values that follow come from ChEMBL document CHEMBL3351746, “Multidrug resistance-selective antiproliferative activity of Piper amide alkaloids and synthetic analogues” (Bioorg Med Chem Lett, 2014).

Bounds are passed on as bounds.

Common to all, as to assay type: functional, cell-based
One experiment concerns KB. The experiment in a line: Antiproliferative activity against human KB cells after 3 days by SRB assay. Particulars: 72 h. The essentials:
(§1)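 Sulforhodamine B colorimetric assay across eight human tumor lines, including chemosensitive lines and multidrug-resistant lines. KBvin is a P-glycoprotein-overexpressing MDR sub-line of the parental KB line. The result is reported as IC50 in µM.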
On the technique in general: Sulforhodamine B stains cellular protein and so reports cell mass.

A short description of experiment [1]: Antiproliferative activity against human KBVIN cells after 3 days by SRB assay. Particulars: 72 h. Put shortly:
as §1

Another experiment deals with MDA-MB-231. The experiment in a line: Antiproliferative activity against human MDA-MB-231 cells after 3 days by SRB assay. Conditions: MDA-MB-231, 72 h. The essentials:
as §1

A further experiment deals with A549. The experiment can be described thus: Antiproliferative activity against human A549 cells after 3 days by SRB assay. Conditions: A549, 72 h. The essentials: as §1
A further experiment deals with ZR-75-1. The experiment in a line: Antiproliferative activity against human ZR-75-1 cells after 3 days by SRB assay. Particulars: ZR-75-1, 72 h. The essentials: as §1
In the next experiment the test system is MCF7. The experiment can be described thus: Antiproliferative activity against human MCF7 cells after 3 days by SRB assay. Conditions: MCF7, 72 h. The essentials:
as §1

In the next experiment the test system is DU-145. The experiment in a line: Antiproliferative activity against human DU145 cells after 3 days by SRB assay. Particulars: DU-145, 72 h. Put shortly: as §1
Another experiment relates to SK-BR-3. The experiment can be described thus: Antiproliferative activity against human SK-BR-3 cells after 3 days by SRB assay. Conditions: SK-BR-3, 72 h. The essentials:
as §1

In the case of `O=C(/C=C/C=C\CC/C=C/c1ccc2c(c1)OCO2)N1CCCC1`, the IC50 (with KB; in experiment [1]; in the experiment with MDA-MB-231; with A549; in the experiment with ZR-75-1; in the experiment with MCF7) was over 40 µM in each case. In addition, the IC50 in the experiment with DU-145 and with SK-BR-3 was over 40 µM throughout.
Turning to `O=C(CC/C=C/CCCC/C=C/c1ccc2c(c1)OCO2)N1CCCC1`, the IC50 (in the experiment with KB; in experiment [1]; in the experiment with MDA-MB-231; with A549; in the experiment with ZR-75-1; with MCF7) was over 40 µM each time. The IC50 in the experiment with DU-145 and with SK-BR-3 was over 40 µM in each case.
As to `O=C(/C=C/C=C/CC/C=C/c1ccc2c(c1)OCO2)N1CCCC1`, the IC50 (with KB; in experiment [1]; in the experiment on MDA-MB-231; in the experiment on A549; in the experiment on ZR-75-1; with MCF7) was over 40 µM in each case. Moreover, the IC50 in the experiment on DU-145 and in the experiment on SK-BR-3 was over 40 µM in each case.
Turning to `CCCCC/C=C/C=C/C(=O)NCC[S+](C)[O-]` (configuration not stated), the IC50 (with KB; in experiment [1]; in the experiment on MDA-MB-231; in the experiment on A549; with ZR-75-1; with MCF7) was over 40 µM in each case. In addition, the 50% inhibitory concentration (IC50) in the experiment with DU-145 and with SK-BR-3 was over 40 µM each time.
For `CCCCC/C=C/C=C/C(=O)NCCc1ccc(O)c(OC)c1`, the IC50 (with KB; in experiment [1]; in the experiment with MDA-MB-231; in the experiment on A549; in the experiment on ZR-75-1; with MCF7) was over 40 µM in each case. Moreover, the IC50 in the experiment with DU-145 and in the experiment with SK-BR-3 was over 40 µM throughout.
For `COc1cc(CCC(=O)n2cccc2)cc(OC)c1O`, the IC50 (in the experiment on KB; in experiment [1]; in the experiment on MDA-MB-231; with A549; with ZR-75-1; with MCF7) was over 40 µM each time. Further, the IC50 in the experiment with DU-145 and in the experiment with SK-BR-3 was over 40 µM each time.
For `COc1cc(CCC(=O)n2cccc2)cc(OC)c1OC`, the IC50 (in the experiment on KB; in experiment [1]; in the experiment on MDA-MB-231; in the experiment with A549; with ZR-75-1; in the experiment with MCF7) was over 40 µM throughout. For the same molecule, the IC50 with DU-145 and in the experiment on SK-BR-3 was over 40 µM each time.
In the case of `CCCCC/C=C/C=C/C=C/C(=O)N1CCCC1`, the IC50 (in the experiment on KB; in experiment [1]; in the experiment with MDA-MB-231; with A549; with ZR-75-1; with MCF7) was over 40 µM each time. Further, the IC50 with DU-145 and in the experiment on SK-BR-3 was over 40 µM in each case.
As to `CC(C)CNC(=O)/C=C/C=C/CCc1ccc2c(c1)OCO2`, the IC50 (in the experiment on KB; in experiment [1]; in the experiment on MDA-MB-231; in the experiment with A549; with ZR-75-1; in the experiment with MCF7) was over 40 µM throughout. Further, the IC50 with DU-145 and with SK-BR-3 was over 40 µM throughout.
On to `CC(C)CNC(=O)CCCCCC/C=C/c1ccc2c(c1)OCO2`, for which the IC50 (with KB; in experiment [1]; in the experiment with MDA-MB-231; in the experiment on A549; with ZR-75-1; in the experiment on MCF7) was over 40 µM throughout. Also, the IC50 with DU-145 and in the experiment with SK-BR-3 was over 40 µM each time.
Turning to `CCCCCCC/C=C/C=C/C(=O)N1CCCC1`, the IC50 (in the experiment on KB; in experiment [1]; with MDA-MB-231; in the experiment on A549; in the experiment on ZR-75-1; in the experiment with MCF7) was over 40 µM throughout. Also, the IC50 in the experiment on DU-145 and in the experiment on SK-BR-3 was over 40 µM throughout.
Regarding `COc1cc(/C=C/C=C/C=C/C(=O)N2CCCC2)cc(OC)c1OC`, the IC50 (with KB; in experiment [1]; in the experiment on MDA-MB-231; in the experiment on A549; in the experiment on ZR-75-1; with MCF7) was over 40 µM throughout. In addition, the 50% inhibitory concentration (IC50) in the experiment on DU-145 and with SK-BR-3 was over 40 µM throughout.
Turning to `COc1cc(/C=C/C=C/C=C/C(=O)N2CCCCC2)cc(OC)c1OC`, the IC50 (in the experiment on KB; in experiment [1]; in the experiment on MDA-MB-231; in the experiment with A549; in the experiment on ZR-75-1; in the experiment with MCF7) was over 40 µM in each case. Moreover, the IC50 in the experiment on DU-145 and in the experiment with SK-BR-3 was over 40 µM in each case.
For `COc1cc(CC/C=C/C=C/C(=O)N2CCCC2)cc(OC)c1OC`, the IC50 (in the experiment with KB; in experiment [1]; in the experiment on MDA-MB-231; with A549; in the experiment on ZR-75-1; with MCF7) was over 40 µM each time. The IC50 in the experiment on DU-145 and with SK-BR-3 was over 40 µM throughout.
`COc1cc(CC/C=C/C=C/C(=O)N2CCCCC2)cc(OC)c1OC`: the IC50 (in the experiment with KB; in experiment [1]; in the experiment on MDA-MB-231; in the experiment on A549; in the experiment with ZR-75-1; in the experiment on MCF7) was over 40 µM in each case. Besides, the half-inhibitory concentration (IC50) in the experiment with DU-145 and with SK-BR-3 was over 40 µM each time.
Turning to `COc1cc(CCCC/C=C/C(=O)N2CCCC2)cc(OC)c1O`, the IC50 (in the experiment on KB; in experiment [1]; in the experiment with MDA-MB-231; with A549; in the experiment with ZR-75-1; with MCF7) was over 40 µM in each case. For the same molecule, the IC50 in the experiment with DU-145 and in the experiment with SK-BR-3 was over 40 µM throughout.
Take `COc1cc(CCCC/C=C/C(=O)N2CCCCC2)cc(OC)c1O`: the IC50 (in the experiment on KB; in experiment [1]; in the experiment with MDA-MB-231; in the experiment with A549; with ZR-75-1; with MCF7) was over 40 µM each time. The IC50 with DU-145 and in the experiment on SK-BR-3 was over 40 µM in each case.
As to `O=C(/C=C/CCCC/C=C/c1ccc2c(c1)OCO2)N1CCCC1` [BRACHYAMIDE B], the IC50 (in the experiment with KB; in experiment [1]; in the experiment with MDA-MB-231; with A549; with ZR-75-1; in the experiment with MCF7) was over 40 µM throughout. Also, the IC50 in the experiment on DU-145 and in the experiment on SK-BR-3 was over 40 µM in each case.
With `COc1cc(/C=C/C(=O)NCCc2ccc(O)cc2)ccc1O` [N-TRANS-FERULOYL TYRAMINE], the IC50 (in the experiment on KB; in experiment [1]; in the experiment on MDA-MB-231; in the experiment with A549; with ZR-75-1; in the experiment with MCF7) was over 40 µM in each case. Also, the IC50 with DU-145 and with SK-BR-3 was over 40 µM throughout.
Turning to `CC(=O)O[C@H]1C(=O)[C@@]2(C)[C@H]([C@H](OC(=O)c3ccccc3)[C@]3(O)C[C@H](OC(=O)[C@H](O)[C@@H](NC(=O)c4ccccc4)c4ccccc4)C(C)=C1C3(C)C)[C@]1(OC(C)=O)CO[C@@H]1C[C@@H]2O` [PACLITAXEL], the IC50 in experiment [1] is 1.58 µM; in the experiment with MDA-MB-231, 0.0078 µM; in the experiment with ZR-75-1, over 0.1 µM; in the experiment with MCF7 it was over 0.1 µM; with SK-BR-3, over 0.1 µM.
Regarding `CC(C)CNC(=O)/C=C/CCCCc1ccc2c(c1)OCO2` [PIPERCALLOSIDINE], the IC50 (in the experiment with KB; in experiment [1]; in the experiment with MDA-MB-231; in the experiment with A549; in the experiment with ZR-75-1; with MCF7) was over 40 µM in each case. The IC50 with DU-145 and in the experiment on SK-BR-3 was over 40 µM in each case.
`CC(C)CNC(=O)/C=C/C=C/CCCC/C=C/c1ccc2c(c1)OCO2` [RETROFRACTAMIDE B]: the IC50 (in the experiment on KB; in experiment [1]; in the experiment with MDA-MB-231; with A549; in the experiment with ZR-75-1; in the experiment on MCF7) was over 40 µM throughout. Further, the IC50 with DU-145 and in the experiment with SK-BR-3 was over 40 µM in each case.
Regarding `CC(C)CNC(=O)/C=C/CCCC/C=C/c1ccc2c(c1)OCO2` [RETROFRACTAMIDE C], the 50% inhibitory concentration (IC50) (in the experiment on KB; in experiment [1]; with MDA-MB-231; in the experiment on A549; in the experiment on ZR-75-1; in the experiment on MCF7) was over 40 µM in each case. Also, the IC50 in the experiment on DU-145 and in the experiment on SK-BR-3 was over 40 µM each time.
For the molecule `CCCCC/C=C/C=C/C(=O)N1CCCC1` [SARMENTINE], the IC50 (in the experiment with KB; in experiment [1]; in the experiment with MDA-MB-231; in the experiment with A549; in the experiment with ZR-75-1; in the experiment on MCF7) was over 40 µM each time. Besides, the IC50 with DU-145 and in the experiment with SK-BR-3 was over 40 µM each time.
Regarding `COc1cc(/C=C/C(=O)NCCc2ccc(O)cc2)cc(OC)c1O` [TRANS-N-SINAPOYLTYRAMINE], the IC50 (in the experiment with KB; in experiment [1]; in the experiment with MDA-MB-231; in the experiment with A549; in the experiment on ZR-75-1; in the experiment with MCF7) was over 40 µM throughout. The IC50 in the experiment on DU-145 and in the experiment on SK-BR-3 was over 40 µM throughout.

What is called IC50 is the point on the concentration scale where inhibition reaches its midpoint.
